Measurements from article PMC8434796 (Glycobiology, 2021).
In brackets after ≈: the same amount, converted by molar mass. Several values for one entry are separate records, joined by “and”; a condition that tells them apart may be missing. Equal values may be shown once.

Tests used:
[1] = test system: human pancreatic cancer cell (KP1-NL); details: fixed concentration 10 μM; ref Morohashi et al. 2006; cited from earlier work
NIH3T3 cells [2] = assay: Inhibition of hyaluronan secreted in NIH3T3 cell culture media; format: cell-based, mouse; details: for IC50: Mus musculus, NIH3T3, 72 h, read-out: IC50 for inhibition of hyaluronan deposition in cell culture media; for Effect on hyaluronan production (in words): NIH3T3 HA production assay
NIH3T3 cells [3] = assay: MTT cell viability assay; format: cell-based, mouse; details: proliferating NIH3T3 cells, 3 days incubation
Summary of the method: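 Proliferating NIH3T3 fibroblasts exposed for 3 days to rising test compound concentrations. MTT (5 mg/mL in PBS, 10 μL per 100 μL medium) incubated 3 h at 37°C, 5% CO2. Plates centrifuged, medium removed, formazan dissolved in DMSO, absorbance read at 570 nm. n = 3.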

NIH3T3 cells [4] = assay: Cell population doubling time; format: cell-based, mouse; details: 72 h; for Doubling time: control 21 h
NIH3T3 cells [5] = assay: Microscopic evaluation; format: cell-based, mouse; details: 10 μM, 3 days, HABP staining, vs DMSO control
Summary of the method: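 NIH3T3 seeded at 2 × 10^4 cells/well; next day fresh medium with 10 μM test compound, 3 days. Fixed 10 min in 10% buffered formalin, avidin-biotin blocked, biotinylated HABP overnight at 4°C, then streptavidin-Alexa 488, Hoechst and phalloidin. Confocal 40× 5 × 5 mosaics; HA-positive area as % of total cell area. Three wells. Controls: 0.05% DMSO; hyaluronidase digest of untreated cells (1 mg/mL, 30 min, 37°C).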

HAS3 = assay: qPCR relative expression of HAS3 in NIH3T3 cells; format: cell-based, mouse
Summary of the method: (§1)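 Total RNA isolated with TRI reagent; concentration and quality checked by spectrophotometry and electrophoresis. Target mRNA quantified by SYBR Green real-time qPCR and normalized to GAPDH mRNA. Values are mean ± SD of three technical replicates.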

[6] = test system: hyaluronan synthase activity; details: plasma membrane preparations containing hyaluronan synthase activity; ref Nakamura et al. 1997; cited from earlier work
Hyal2 = assay: qPCR relative expression of Hyal2 in NIH3T3 cells; format: cell-based, mouse
Summary of the method: as §1

HAS2 = assay: qPCR relative expression of HAS2 in NIH3T3 cells; format: cell-based, mouse
Summary of the method: as §1

[7] = test system: CCl4 induced liver fibrosis; assay: CCl4-induced liver fibrosis in mice; format: in vivo; details: for Blood parameters, compound alone vs control group: mice treated by compound only, 600 mg/kg daily; for Hepatotoxicity of compound alone (AST/ALT): mice, daily dose of 600 mg/kg per os
[8] = mice fed with 5% chow, averaged over 24 h; ref Kuipers et al. 2016; cited from earlier work
endothelial cells = details: 0.6 μM, ref Nagy et al. 2010; cited from earlier work
Hyal1 = assay: qPCR relative expression of Hyal1 in NIH3T3 cells; format: cell-based, mouse
Summary of the method: as §1

B16F10 cells = details: 30 μM, ref Nagy et al. 2019; cited from earlier work
[9] = test system: A2058 melanoma cells, MCF-7 and MDA-MB-361 breast, SKOV-3 ovarian and UT-SCC118 squamous carcinoma cells; details: incubation with 4MU; ref Kultti et al. 2009; cited from earlier work
[10] = test system: CCl4 induced liver fibrosis; details: CCl4 treated animals; ref Andreichenko et al. 2019; cited from earlier work
[11] = test system: Drosophila mutEt15 (I1056F/M); details: Drosophila line with CRISPR/Cas9 point mutation I1056F/M; ref Douris et al. 2016; cited from earlier work
Drosophila WT = details: wild-type Drosophila; ref Douris et al. 2016; cited from earlier work
zebrafish embryos = details: ref Park et al. 2019; cited from earlier work

COc1ccc2c(C)cc(=O)oc2c1 [II, 7-methoxy-4-methyl coumarin]
Inhibitory activity on HA production (in words) [1]: inactive

O=C(NC(=O)c1ccccc1Cl)Nc1ccc(OC(F)(F)F)cc1 [triflumuron, 2-chloro-N-[[4-(trifluoromethoxy)phenyl]carbamoyl] benzamide]
IC50 (NIH3T3 cells [2]): 1.48 ± 1.44 µM
Not toxic in concentrations up to (MTT) (NIH3T3 cells [3]): > 1 mM

Cc1cc(=O)oc2c(C)c3c(cc12)C(=O)CC1(CCCCC1)O3 [Compound IX, 6′,10′-dimethyl-3′H-spiro[cyclohexane-1,2′-pyrano[3,2-g]chromene]-4′,8′-dione]
Effect on hyaluronan production (in words) (NIH3T3 cells [2]): completely abrogated inhibition of hyaluronan production
Doubling time (NIH3T3 cells [4]; all tested concentrations): 16.5 h
Did not affect cell viability at concentrations up to (NIH3T3 cells [3]): > 1 mM
Not toxic in concentrations up to (MTT) (NIH3T3 cells [3]): > 0.5 mM

Cc1c2c(cc3c(-c4ccccc4)cc(=O)oc13)C(=O)CC1(CCNCC1)O2 [Compound VII, 10′-methyl-6′-phenyl-3′H-spiro[piperidine-4,2′-pyrano[3,2-g]chromene]-4′,8′-dione]
Decrease of the percentage of HA-positive area (NIH3T3 cells [5]): at least 3 times
Concentration from/over which doubling time increased (NIH3T3 cells [4]): over 10 μM

CC(=O)c1cc2c(C)cc(=O)oc2c(C)c1O [VIII, 6-acetyl-7-hydroxy-4,8-dimethyl-2H-chromen-2-one]
Decrease of the percentage of HA-positive area (NIH3T3 cells [5]): at least 3 times
Concentration from/over which doubling time increased (NIH3T3 cells [4]): > 50 µM
Toxicity at concentrations higher than (MTT) (NIH3T3 cells [3]): > 60 µM

Cc1cc(=O)oc2cc(O)ccc12 [Compound 4MU, 7-hydroxy-4-methylchromen-2-one]
Activated HAS3 expression at concentration over (HAS3): over 500 μM
HA synthesis in cell-free assay (in words) [6]: did not inhibit HA synthesis
Hyal2 expression not affected at concentrations up to (Hyal2): > 1 mM
IC50 (HAS2; Mus musculus, NIH3T3, read-out: IC50 for inhibition of HAS2 expression): ~250 µM
Decrease of the percentage of HA-positive area (NIH3T3 cells [5]): at least 3 times
Plasma HA ([7]; CCl4-treated mice, 600 mg/kg daily per os): reduced plasma HA to near the control levels
Blood parameters, compound alone vs control group [7]: did not find any significant differences
Hepatotoxicity of compound alone (AST/ALT) [7]: no hepatotoxicity
Effective plasma concentration [8]: 0.89 ± 0.51 μg/mL and 5.1 ± 2.9 μM
Reduction of hyaluronan secretion (endothelial cells): 30%
IC50 (Hyal1; Mus musculus, NIH3T3, read-out: Upregulated Hyal1 expression with IC50): ~250 µM
HA production inhibition (B16F10 cells): 50%
Doubling time (NIH3T3 cells [4]; 250 μM): 38 h
Concentration from/over which doubling time increased (NIH3T3 cells [4]): ≥ 60 µM
Depletion of UDP-GlcUA levels [9]: 38–95%
Collagen deposition in the liver [10]: prevented collagen deposition

O=C(NC(=O)c1c(F)cccc1F)Nc1cc(Cl)c(OC(F)(F)C(F)C(F)(F)F)cc1Cl (centres unmarked) [lufenuron]
LC50 mutEt15 [11]: 16.659 mg/L (≈ 32.6 µM)
LC50 WT (Drosophila WT): 0.148 mg/L (≈ 0.29 µM)

CC(C)N1C(=O)N(c2ccccc2)CSC1=NC(C)(C)C [buprofezin, 2-(tert-butylimino)-5-phenyl-3-(propan-2-yl)-1,3,5-thiadiazinan-4-one]
IC50 (NIH3T3 cells [2]): 1.24 ± 0.87 µM
LC50 mutEt15 [11]: > 1000 mg/L
LC50 WT (Drosophila WT): 53.2 mg/L (≈ 174 µM)
Not toxic in concentrations up to (MTT) (NIH3T3 cells [3]): > 1 mM

Cc1c2c(cc3c(-c4ccccc4)cc(=O)oc13)C(=O)CC1(CCCCC1)O2 [Compound VI, 10′-methyl-6′-phenyl-3′H-spiro[cyclohexane-1,2′-pyrano[3,2-g]chromene]-4′,8′-dione]
Effect on hyaluronan production (in words) (NIH3T3 cells [2]): completely abrogated inhibition of hyaluronan production
Did not affect cell viability at concentrations up to (NIH3T3 cells [3]): > 1 mM
Not toxic in concentrations up to (MTT) (NIH3T3 cells [3]): > 0.5 mM

CCOc1cc(C(C)(C)C)ccc1C1COC(c2c(F)cccc2F)=N1 (centres unmarked) [etoxazole, 4-(4-tert-butyl-2-ethoxyphenyl)-2-(2,6-difluorophenyl)-4,5-dihydro-1,3-oxazole]
Inhibited HAS3 expression at concentrations higher than (HAS3): higher than 250 μM
Effect on cardiovascular development (in words) (zebrafish embryos): inhibits cardiovascular development
Level of Hyal2 (in words) (Hyal2): not affected
IC50 (NIH3T3 cells [2]): 4.21 ± 3.82 µM
Upregulation of HAS2 expression (HAS2; NIH3T3 cells, 120 μM): ~1.5 times
Suppression of HAS2 expression (HAS2; NIH3T3 cells, doses higher than 120 μM): up to 80%
αSMA level in liver homogenate (western blot) ([7]; CCl4-treated mice, 600 mg/kg daily per os, n = 5): significant reduction
Plasma HA ([7]; CCl4-treated mice, 600 mg/kg daily per os, 600 mg/kg): reduced plasma HA to near the control levels
Plasma HA ([7]; CCl4-treated mice, 600 mg/kg daily per os, listed as Etoxazole, 600 mg/kg): reduced HA production
Blood parameters, compound alone vs control group [7]: did not find any significant differences
Hepatotoxicity of compound alone (AST/ALT) [7]: no hepatotoxicity
Hyal1 level (in words) (Hyal1; NIH3T3 cells, all tested concentrations): significantly dropped
Not toxic in concentrations up to (MTT) (NIH3T3 cells [3]): > 1 mM

C[C@@H]([C@H](N)C(=O)N[C@H](C(=O)O)[C@H]1O[C@@H](n2ccc(=O)[nH]c2=O)[C@H](O)[C@@H]1O)[C@H](O)c1ccc(O)cn1 [nikkomycin]
Effect on hyaluronan production (in words) (NIH3T3 cells [2]): ineffective

CC(=O)c1cc2c(-c3ccccc3)cc(=O)oc2c(C)c1O [Compound V, 6-acetyl-7-hydroxy-8-methyl-4-phenyl-2H-chromen-2-one]
Concentration from/over which doubling time increased (NIH3T3 cells [4]): ≥ 125 µM
Toxicity at concentrations higher than (MTT) (NIH3T3 cells [3]): higher than 125 μM

CCN(CC)Cc1cc2c(-c3ccccc3)cc(=O)oc2c(C)c1O [IV, 6-((diethylamino)methyl)-7-hydroxy-8-methyl-4-phenyl-2H-chromen-2-one]
Concentration from/over which doubling time increased (NIH3T3 cells [4]): ≥ 500 µM

O=C(NC(=O)c1c(F)cccc1F)Nc1ccc(Cl)cc1 [diflubenzuron]
LC50 mutEt15 [11]: > 5000 mg/L
LC50 WT (Drosophila WT): 0.322 mg/L (≈ 1.04 µM)
